M1 ag: agonists of human M1 muscarinic receptor; CHO-K1 hM1, Fluo-8 calcium fluorescence, agonist mode; 0% DMSO, 100% acetylcholine EC100; activation, % at 3 µM; 360,000 compounds, 0.33% hits;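 active = activation above the run's mean compound activation plus 3 SD, cut at about 16% in these data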;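 also: peak over basal fluorescence ratio within a 140 s kinetic read after compound addition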
M5 ag: CHRM5 agonism in calcium assay; P08912; CHO-K1 hM5 cells, Fluo-8 calcium fluorescence; 0% DMSO wells, 100% maximal acetylcholine response; activation, % at 3 µM; 360,000 compounds, 0.19% hits; AID 624037;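 active = activation above the run's mean over test compounds plus 3 SD, cut at about 23% in these data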;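 also: signal is peak over basal fluorescence ratio across the kinetic read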
Target sequence (P08912 whole entry, looked up): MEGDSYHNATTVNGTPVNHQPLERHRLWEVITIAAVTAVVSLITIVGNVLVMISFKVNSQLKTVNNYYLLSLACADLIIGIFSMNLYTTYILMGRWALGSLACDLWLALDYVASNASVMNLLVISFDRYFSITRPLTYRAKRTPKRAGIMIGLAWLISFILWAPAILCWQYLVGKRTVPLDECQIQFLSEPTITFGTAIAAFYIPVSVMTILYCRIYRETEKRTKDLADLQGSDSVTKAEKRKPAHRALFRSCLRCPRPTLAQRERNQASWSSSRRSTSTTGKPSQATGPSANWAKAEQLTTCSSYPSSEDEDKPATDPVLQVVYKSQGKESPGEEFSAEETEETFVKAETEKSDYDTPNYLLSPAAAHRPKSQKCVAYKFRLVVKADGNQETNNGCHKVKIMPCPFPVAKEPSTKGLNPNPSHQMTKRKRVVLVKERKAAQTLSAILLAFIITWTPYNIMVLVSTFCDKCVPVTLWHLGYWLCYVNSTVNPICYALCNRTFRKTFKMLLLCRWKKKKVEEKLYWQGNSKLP
M1 antag: antagonists of human M1 muscarinic receptor. P11229. CHO-K1 hM1, Fluo-8 calcium fluorescence, ACh EC80 antagonist. inhibition, % at 3 µM. 360,000 compounds, 1.3% hits. AID 588852;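 active = percent inhibition above its own plate's cutoff, namely the mean of that plate's compound wells plus 3 SD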;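 also: peak over basal fluorescence ratio during 140 s after agonist addition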
M5 antag: CHRM5 antagonism in calcium assay; AID 624040; inhibition, % at 3 µM; CHO-hM5 cells, Fluo-8 calcium fluorescence, ACh EC80; P08912; 360,000 compounds, 0.59% hits;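 active = inhibition above a per-plate cutoff, the mean of that plate's test compounds plus 3 SD, cut at about 27% in these data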
M5 PAM: potentiates acetylcholine response at human M5 receptor | activation, % at 3 µM | 360,000 compounds, 0.3% hits | CHO-K1 hM5, Fluo-8 calcium, ACh EC20 PAM; 0% = ACh EC20, 100% = ACh EC100;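 active = activation above the run cutoff, the mean activation of all test compounds plus 3 SD, cut at about 18% in these data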
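system = human M5 receptor in CHO-K1 cells | compound = one concentration, 3 µM final (nominal) | schedule = Post-acetylcholine fluorescence recording 140 s | signal = Fluo-8 calcium dye fluorescence, kinetic read | benchmarks = low control EC20 acetylcholine (0%), high control EC100 acetylcholine (100%) | repeats = singlicate, one well per test compound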
CHRM1 PAM: potentiates human M1 receptor response to acetylcholine | activation, % at 3 µM | 360,000 compounds, 0.088% hits | CHO-K1 hM1, Fluo-8 calcium fluorescence, ACh EC20; 0% = ACh EC20, 100% = maximal ACh | P11229; in the data active = activation above about 19%, passing the limit was not always enough
Large screens that a line does not name were inactive. An excerpt weighted towards active compounds, which were near 2.2% of everything screened.

CCn1c(C)c(C(C)=O)c(N2CCCC2)nc1=S	M1 antag 39.8
CCN(CC)S(=O)(=O)c1cccc(NC(=O)Nc2cccc(C(F)(F)F)c2)c1	M5 antag 34.0
CC(=O)c1c(C)[nH]c(C(=O)COC(=O)C2CC2)c1C	none
CC(Sc1nnnn1-c1ccc(O)cc1)C(=O)NC1CCCCC1C (configuration not stated)	none
CCc1ccc(-c2cnc3nc[nH]c(=O)c3n2)cc1	none
COc1ccc(C2CC(=O)c3c(O)cc(O)cc3O2)cc1O (configuration not stated)	M1 antag 28
COc1cccc(CN2CCCC(C(=O)c3ccc4c(c3)OCO4)C2)c1O (configuration not stated)	M1 antag 41
Cc1c(CCOC(=O)c2cc([N+](=O)[O-])cc([N+](=O)[O-])c2)sc[n+]1CC(=O)c1ccccc1	none
CC(=O)Oc1cc2c(cc1Cl)C1(CC(c3ccccc3Cl)O2)CC(C)(C)NC(=S)N1 (configuration not stated)	M1 antag 47
CS(=O)(=O)Nc1cccc(NC(=O)c2cccc3c(-c4cccc(C(N)=O)c4)coc23)c1	M1 antag 31.1
Fc1ccccc1OCCCn1ccnc1	none
CC(=O)OC(C[N+]1(C)CCCCCC1)c1ccccc1 (configuration not stated)	M1 antag 57, M5 antag 28
Cc1cc2ccccc2n1CCNC(=O)C(C)(C)C	M1 antag 33
CCc1ccc(NC(=O)CCC(=O)Nc2nnc(C(F)(F)F)s2)cc1	none
CCOc1ccc(CCNC(=O)COC(=O)C2CC2)cc1OCC	none
CN1CCC(=O)N([C@H](CSc2ccccc2)c2ccccc2)CC1	none
O=C(Nc1cccc(F)c1)c1ccc(-c2cccnc2)c2ccoc12	none
Brc1ccccc1OCCCCn1cnc2ccccc21	M5 antag 29
CC(=O)c1ccc(S(=O)(=O)N2CCN(C(=O)CCC3CCCC3)CC2)cc1	none
O=C(Nc1cccc(C(F)(F)F)c1)Oc1ccc(Cl)c2cccnc12	M1 antag 42
C/C(=N\NC(=O)c1ccc2c(c1)OCO2)c1ccc2c(c1)OCO2	none
Cc1cccc(OCC(=O)Nc2ccc(N3CCN(C(=O)c4ccco4)CC3)cc2)c1	M5 antag 27
Cc1nc(SCC(=O)NNC(=O)c2ccc(F)cc2)c2ccccc2n1	none
Cc1ccc(S(=O)(=O)N2CCCCC2)cc1NC(=O)Cn1c(=O)cnc2ccccc21	none
COc1ccc(/C=N/OCC(=O)NCc2cccs2)c(OC)c1	CHRM1 PAM 35.9
CN1CCCN(Cc2ccccc2C(F)(F)F)CC1	M1 antag 29
CCN(C(=O)c1ccc(C(C)(C)C)cc1)c1nnc(Cn2nnc3ccccc32)s1	M1 antag 36.9, M5 antag 33.1
N#Cc1c(NC(=S)NC(=O)Cc2cccs2)sc2c1CCCCC2	none
CC(=O)Nc1ccc(Nc2c3c4c(cccc4n(C)c2=O)C(=O)c2ccccc2-3)cc1	none
COc1cccc(NC(=O)Nc2ccc(C)c(Cl)c2)c1	M5 antag 33
CN(C)S(=O)(=O)c1cccc(NC(=O)c2cccc(S(=O)(=O)N3CCc4ccccc43)c2)c1	M1 antag 34
COc1cc(C(=S)N2CCOCC2)cc(Br)c1OS(=O)(=O)c1ccccc1	none
S=C(NCc1ccc(Cl)cc1)Nc1ccncc1	M1 antag 44, M5 antag 41
CN(Cc1ccccc1)S(=O)(=O)c1ccc(N2CCCC2=O)cc1	none
Cc1ccc(S(=O)(=O)N2CCCC2c2nc3ccccc3s2)cc1 (configuration not stated)	M5 PAM 18.2
COc1ccc(N=Nc2nc3ccc(Br)cc3n2C)cc1	M1 ag 17
C=CCCC(=O)NC1CCCc2c1cnn2-c1ccccc1F (configuration not stated)	none
O=C1CSC(c2cccc([N+](=O)[O-])c2)N1Cc1ccccc1 (configuration not stated)	none
C[n+]1cccc(C(=O)Nc2ccccc2)c1	none
CC(=O)c1cc2c(cc1NC(=O)CN1CCCCCCC1)OCO2	none
CCOc1cc(NC(=S)NCCOC)c(OCC)cc1NC(=O)c1ccco1	none
Cc1ccc(C(=O)CCC(=O)OC(C)C(=O)NC2CCCCC2C)cc1 (configuration not stated)	none
CC(=O)N1CCN(C(=O)/C(C#N)=C/c2ccc3c(c2)OCO3)CC1	CHRM1 PAM 34
CCN(CC)C1CCN(C(=O)c2cc(COc3cccc4cccnc34)on2)C1 (configuration not stated)	M1 antag 73
COc1ccc(OCC(=O)Nc2ccc(N3CCOCC3)c(Cl)c2)cc1	none
Nc1c(C(=O)NCc2ccccc2)nnn1Cc1ccc(F)cc1	M1 ag 20
Cc1cc(C)n2nc(SCC(=O)N3CCCC3)nc2n1	M5 PAM 24.4
O=C(NCCc1ccc(F)cc1)Nc1ccccc1Cl	none
CC1CCc2nc3ccccc3c(C(=O)OCC(=O)NC3CCS(=O)(=O)C3)c2C1 (configuration not stated)	none
O=C(CNC1CCN(Cc2ccccc2)CC1)Nc1ccc(S(=O)(=O)N2CCCCC2)cc1	M1 antag 44
CCOc1ccc(N2C(=O)CC(NC3CCN(C(=O)c4cccs4)CC3)C2=O)cc1 (configuration not stated)	none
O=C1C=C(N2CCCCCC2)C(=O)N1c1ccc(Cl)cc1	M1 antag 81
O=C(NC(=S)Nc1cccc(O)c1)C12CC3CC(CC(C3)C1)C2	none
O=C(Cn1nc(C(=O)O)c2ccccc2c1=O)Nc1cccc(S(=O)(=O)N2CCOCC2)c1	none
COc1ccc(S(=O)(=O)N2CCC(C(=O)N[C@@H](C)C(=O)NC3CCCC3)CC2)cc1	M5 PAM 32.1
CCC(=O)N(Cc1cc(=O)[nH]c2ccccc12)c1ccccc1	M1 antag 31
Clc1ccc(-c2c[n+](Cc3ccc(Cl)cc3Cl)c3n2CCCCC3)cc1	M1 antag 48
O=C(Cn1nc(C(=O)O)c2ccccc2c1=O)Nc1cccc(S(=O)(=O)N2CCCCC2)c1	M1 antag 24.0
